Results as given in ChEMBL document CHEMBL2311282, “Asymmetric synthesis and anti-protozoal activity of the 8,4'-oxyneolignans virolin, surinamensin and analogues” (Eur J Med Chem, 2013).
In brackets after ≈: the same amount, converted by molar mass.

Tests used:
[1] = Toxicity against rat L6 cells after 72 hrs by Alamar blue assay; type: cell-based
Outline: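 Cytotoxicity was measured on the L6 rat skeletal myoblast cell line, with podophyllotoxin as the positive control.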

Plasmodium falciparum = experiment: Anti-protozoal activity against Plasmodium falciparum K1 IEF stage after 72 hrs by [3H]hypoxanthine incorporation assay; type: functional, organism-based
Outline: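 P. falciparum K1 strain was tested at the IEF stage, with chloroquine as the positive control.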

Leishmania donovani = experiment: Anti-protozoal activity against Leishmania donovani MHOM-ET-67/L82 amastigotes after 72 hrs by Alamar blue assay; type: functional, organism-based; details: MHOM-ET-67/L82, 72 h

| Structure (SMILES) | IC50 at 72 h [1] | IC50 (Plasmodium falciparum) | IC50 (Leishmania donovani) |
| --- | --- | --- | --- |
| COc1ccc([C@H](O)[C@@H](C)Oc2ccc(Br)cc2OC)cc1 | 13.5 µg/mL (≈ 36.8 µM) | 4.31 µg/mL (≈ 11.7 µM) | 4.79 µg/mL (≈ 13 µM) |
| COc1ccc([C@@H](O)[C@@H](C)Oc2ccc(Br)cc2OC)cc1OC | 20.9 µg/mL (≈ 52.6 µM) | 2.5 µg/mL (≈ 6.29 µM) | 10.8 µg/mL (≈ 27.2 µM) |
| COc1cc(Br)ccc1O[C@H](C)[C@H](O)c1ccc2c(c1)OCO2 | 48.2 µg/mL (≈ 126 µM) | 10.8 µg/mL (≈ 28.3 µM) | 9.2 µg/mL (≈ 24.1 µM) |
| COc1cc(Br)ccc1O[C@H](C)[C@@H](O)c1cc(OC)c(OC)c(OC)c1 | 20.3 µg/mL (≈ 47.5 µM) | 8.47 µg/mL (≈ 19.8 µM) | 11.3 µg/mL (≈ 26.4 µM) |
| COc1ccc(C(=O)[C@@H](C)Oc2ccc(Br)cc2OC)cc1OC | 41.6 µg/mL (≈ 105 µM) | 3.12 µg/mL (≈ 7.89 µM) | 12.1 µg/mL (≈ 30.6 µM) |
| C/C=C/c1ccc(O[C@H](C)[C@@H](O)c2ccccc2)c(OC)c1 | 11.9 µg/mL (≈ 39.9 µM) | 3.23 µg/mL (≈ 10.8 µM) | 2.29 µg/mL (≈ 7.67 µM) |
| C/C=C/c1ccc(O[C@H](C)[C@@H](O)c2ccc(OC)cc2)c(OC)c1 | 15.5 µg/mL (≈ 47.2 µM) | 1.33 µg/mL (≈ 4.05 µM) | 5.54 µg/mL (≈ 16.9 µM) |
| C/C=C/c1ccc(O[C@H](C)[C@@H](O)c2ccc3c(c2)OCO3)c(OC)c1 | 15.3 µg/mL (≈ 44.7 µM) | 4.59 µg/mL (≈ 13.4 µM) | 6.82 µg/mL (≈ 19.9 µM) |
| C/C=C/c1ccc(O[C@H](C)[C@H](O)c2ccc3c(c2)OCO3)c(OC)c1 | 14.7 µg/mL (≈ 42.9 µM) | 1.73 µg/mL (≈ 5.05 µM) | 10.2 µg/mL (≈ 29.8 µM) |
| COc1cc(-c2ccccc2)ccc1O[C@H](C)[C@@H](O)c1ccccc1 | 11.2 µg/mL (≈ 33.5 µM) | 5.99 µg/mL (≈ 17.9 µM) | 2.48 µg/mL (≈ 7.42 µM) |
| COCO[C@H](c1ccc(OC)c(OC)c1)[C@@H](C)Oc1ccc(Br)cc1OC | 50.6 µg/mL (≈ 115 µM) | 49.3 µg/mL (≈ 112 µM) | 60.3 µg/mL (≈ 137 µM) |
| C/C=C/c1ccc(O[C@H](C)[C@@H](OCOC)c2ccccc2)c(OC)c1 | 52.3 µg/mL (≈ 153 µM) | 47.3 µg/mL (≈ 138 µM) | 52.5 µg/mL (≈ 153 µM) |
| C/C=C/c1ccc(O[C@H](C)[C@@H](O)c2ccc(OC)c(OC)c2)c(OC)c1 | 13.2 µg/mL (≈ 36.8 µM) | 1.71 µg/mL (≈ 4.77 µM) | 10.6 µg/mL (≈ 29.6 µM) |
| CCN(CC)CCCC(C)Nc1ccnc2cc(Cl)ccc12 (stereo unspecified) [CHLOROQUINE] | – | 0.54 µg/mL (≈ 1.69 µM) | – |
| CCCCCCCCCCCCCCCCOP(=O)([O-])OCC[N+](C)(C)C [MILTEFOSINE] | – | – | 0.144 µg/mL (≈ 0.353 µM) |
